Data on two molecules can be found in ChEMBL document CHEMBL1138921, “Discovery of 3,5-bis(trifluoromethyl)benzyl L-arylglycinamide based potent CCR2 antagonists” (Bioorg Med Chem Lett, 2006).

The nature of series [1]: Portal level in rat at 3 mg/kg, po after 1 hr. The class given is ADME, organism-based. Further details: dose 3 mg/kg, route oral. To be noted: portal vein (blood or plasma not stated), read-out: Activity. The procedure, abridged:
(§1)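 Rats dosed orally at 3 mg/kg; drug levels in portal and systemic blood sampled at several time points to assess first-pass metabolism.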

A short description of series [2]: Half life in rat. It counts as ADME, organism-based. As to conditions: in vivo.
Series [3] deals with T1, C-C chemokine receptor type 2 (Homo sapiens, UniProt P41597). Briefly: Antagonist activity against CCR2 assessed as inhibition of MCP1-induced calcium flux in human monocytes. The class given is functional, cell-based.
T1 sequence (P41597 whole entry): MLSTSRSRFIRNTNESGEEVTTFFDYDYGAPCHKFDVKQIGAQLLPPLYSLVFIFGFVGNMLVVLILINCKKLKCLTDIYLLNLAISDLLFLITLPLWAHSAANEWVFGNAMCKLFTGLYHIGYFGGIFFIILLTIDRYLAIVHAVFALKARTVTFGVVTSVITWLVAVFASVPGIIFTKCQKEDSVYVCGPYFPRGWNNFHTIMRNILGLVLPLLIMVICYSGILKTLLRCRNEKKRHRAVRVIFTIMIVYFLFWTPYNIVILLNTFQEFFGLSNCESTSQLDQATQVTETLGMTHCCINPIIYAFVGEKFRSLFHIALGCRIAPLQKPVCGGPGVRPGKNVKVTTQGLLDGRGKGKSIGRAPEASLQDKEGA
Series [4] addresses T2, C-C chemokine receptor type 1 (Homo sapiens, UniProt P32246).
T2 sequence (P32246 whole entry): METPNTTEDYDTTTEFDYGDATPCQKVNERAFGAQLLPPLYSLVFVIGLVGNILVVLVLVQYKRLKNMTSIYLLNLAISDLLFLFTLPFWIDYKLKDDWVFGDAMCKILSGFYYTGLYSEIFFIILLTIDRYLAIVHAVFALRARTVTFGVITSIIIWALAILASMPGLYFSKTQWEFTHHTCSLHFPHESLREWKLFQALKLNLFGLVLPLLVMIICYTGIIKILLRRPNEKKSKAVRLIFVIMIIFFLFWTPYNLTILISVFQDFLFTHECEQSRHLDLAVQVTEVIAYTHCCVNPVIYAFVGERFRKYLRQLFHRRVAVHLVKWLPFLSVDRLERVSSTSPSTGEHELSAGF
Nature of the series: (§2) Binding affinity to CCR1.

For series [5], the target named is T3, C-C chemokine receptor type 1 (Homo sapiens) (UniProt P32246).
T3 sequence (whole entry): T2 sequence (P32246 whole entry)
The series is described as §2.

For the next series, the system named is Rattus norvegicus. Nature of the series: Systemic level in rat at 3 mg/kg, po. The class given is ADME, organism-based. Further details: dose 3 mg/kg, route oral. As to conditions: in vivo. The procedure, abridged:
as §1

Series [6] concerns the target C-C chemokine receptor type 5 (Homo sapiens, UniProt P51681).
In series [7] the target is T4, C-C chemokine receptor type 4 (Homo sapiens) (UniProt P51679).
T4 sequence (whole entry): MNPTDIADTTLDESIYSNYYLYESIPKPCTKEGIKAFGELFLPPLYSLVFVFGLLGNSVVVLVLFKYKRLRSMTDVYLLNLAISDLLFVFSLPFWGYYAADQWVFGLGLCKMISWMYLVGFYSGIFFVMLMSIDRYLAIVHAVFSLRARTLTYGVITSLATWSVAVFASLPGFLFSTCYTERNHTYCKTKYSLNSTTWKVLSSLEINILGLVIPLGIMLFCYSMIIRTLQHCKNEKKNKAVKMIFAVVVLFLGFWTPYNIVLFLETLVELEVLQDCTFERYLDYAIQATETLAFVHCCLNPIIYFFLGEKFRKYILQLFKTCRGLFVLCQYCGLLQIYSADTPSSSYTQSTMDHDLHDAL
Briefly: (§3) Binding affinity to CCR4.

Series [8] deals with T5, C-C chemokine receptor type 4 (Homo sapiens, UniProt P51679).
T5 sequence (P51679 whole entry): T4 sequence (whole entry)
Described as §3.

A further series concerns the target Substance-P receptor (Homo sapiens, UniProt P25103). Briefly: Binding affinity to human NK1 receptor.
Series [9] is described as follows: Oral bioavailability in rat. It counts as ADME, organism-based. To be noted: in vivo.
Series [10] deals with C-C chemokine receptor type 8 (Homo sapiens, UniProt P51685). Nature of the series: Binding affinity to CCR8.
C-C chemokine receptor type 8, sequence (P51685 whole entry): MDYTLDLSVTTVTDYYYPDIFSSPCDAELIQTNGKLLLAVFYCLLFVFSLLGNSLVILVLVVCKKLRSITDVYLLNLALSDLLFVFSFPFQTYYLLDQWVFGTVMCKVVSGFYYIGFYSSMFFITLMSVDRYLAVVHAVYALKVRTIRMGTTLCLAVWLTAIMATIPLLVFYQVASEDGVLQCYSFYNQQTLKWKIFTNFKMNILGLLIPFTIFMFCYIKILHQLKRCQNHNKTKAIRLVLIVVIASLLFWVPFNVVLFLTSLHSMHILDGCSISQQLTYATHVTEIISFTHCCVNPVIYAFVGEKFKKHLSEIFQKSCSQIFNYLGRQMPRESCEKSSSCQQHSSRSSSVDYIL
The nature of series [11]: Clearance in rat. To be noted: in vivo. It counts as ADME, organism-based.
In the next series the target is T6, Neuromedin-K receptor (Homo sapiens, UniProt P29371).
T6 sequence (P29371 whole entry): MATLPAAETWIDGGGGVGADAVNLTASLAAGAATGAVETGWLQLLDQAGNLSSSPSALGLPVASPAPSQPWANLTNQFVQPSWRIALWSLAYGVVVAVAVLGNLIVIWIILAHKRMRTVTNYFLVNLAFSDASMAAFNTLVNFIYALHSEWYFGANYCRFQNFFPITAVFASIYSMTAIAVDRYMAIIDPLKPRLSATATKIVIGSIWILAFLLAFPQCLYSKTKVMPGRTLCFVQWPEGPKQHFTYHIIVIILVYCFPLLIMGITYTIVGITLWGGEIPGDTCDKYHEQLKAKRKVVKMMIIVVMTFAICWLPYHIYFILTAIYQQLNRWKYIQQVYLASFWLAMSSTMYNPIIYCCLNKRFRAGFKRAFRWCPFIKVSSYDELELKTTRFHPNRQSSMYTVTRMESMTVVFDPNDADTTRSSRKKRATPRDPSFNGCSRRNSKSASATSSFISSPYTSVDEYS
Briefly: (§4) Binding affinity to human NK3 receptor.

For series [12], the target named is T7, Neuromedin-K receptor (Homo sapiens) (UniProt P29371).
T7 sequence (whole entry): T6 sequence (P29371 whole entry)
The description is as §4.

Series [13] addresses T8, C-C chemokine receptor type 3 (Homo sapiens, UniProt P51677).
T8 sequence (P51677 whole entry): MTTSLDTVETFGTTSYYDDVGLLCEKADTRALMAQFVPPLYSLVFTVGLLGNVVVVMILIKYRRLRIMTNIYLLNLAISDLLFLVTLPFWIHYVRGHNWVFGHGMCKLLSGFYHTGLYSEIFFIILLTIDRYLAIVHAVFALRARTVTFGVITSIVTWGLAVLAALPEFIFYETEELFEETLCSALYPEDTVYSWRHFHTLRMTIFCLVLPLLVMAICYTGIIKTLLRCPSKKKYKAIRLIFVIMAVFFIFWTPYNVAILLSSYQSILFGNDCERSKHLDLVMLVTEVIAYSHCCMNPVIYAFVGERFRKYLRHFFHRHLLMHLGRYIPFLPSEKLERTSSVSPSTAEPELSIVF
Nature of the series: (§5) Binding affinity to CCR3.

Series [14] addresses T9, C-C chemokine receptor type 3 (Homo sapiens) (UniProt P51677).
T9 sequence (whole entry): T8 sequence (P51677 whole entry)
The series is described as §5.

Series [15] addresses T1, C-C chemokine receptor type 2. Briefly: Binding affinity to CCR2 in human monocytes. It counts as cell-based. The procedure, abridged: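 Competition binding on human monocytes (2 × 10⁵ cells) incubated with ¹²⁵I-hMCP-1 (20–50 pM; 2200 Ci/mmol) and a range of unlabeled competitor concentrations. Buffer: 50 mM HEPES, 5 mM MgCl₂, 1 mM CaCl₂, pH 7.4, for 60 min at room temperature. Stopped by filtration through PEI-presoaked GF/B filters, washed with 25 mM HEPES pH 7.5 / 500 mM NaCl. Reported as IC50.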

The test system of series [16] is Monocyte. Briefly: Inhibition of MCP1-induced chemotaxis of human monocytes. It counts as functional, cell-based. The procedure, abridged:
(§6)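 Human monocytes loaded with Calcein-AM in Hanks' buffer with 0.01% BSA, 37 °C, 30 min, then washed and resuspended in phenol red-free RPMI 1640 with 0.01% BSA. Migration toward MCP-1 measured in disposable 96-well chemotaxis plates (5.7 mm diameter wells), 1.5 × 10⁵ cells/well.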

Series [17] has as its target T10, Substance-K receptor (Homo sapiens) (UniProt P21452).
T10 sequence (whole entry): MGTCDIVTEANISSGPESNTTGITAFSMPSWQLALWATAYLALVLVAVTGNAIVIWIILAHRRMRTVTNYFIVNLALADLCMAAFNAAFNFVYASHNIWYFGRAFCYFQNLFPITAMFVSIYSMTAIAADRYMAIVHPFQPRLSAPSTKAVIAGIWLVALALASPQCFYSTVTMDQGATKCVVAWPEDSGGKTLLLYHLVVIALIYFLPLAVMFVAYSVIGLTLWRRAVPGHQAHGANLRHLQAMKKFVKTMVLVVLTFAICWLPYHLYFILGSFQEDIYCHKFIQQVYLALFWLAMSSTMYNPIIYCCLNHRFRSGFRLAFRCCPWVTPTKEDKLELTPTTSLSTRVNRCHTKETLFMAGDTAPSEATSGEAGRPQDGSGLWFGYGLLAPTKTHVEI
Briefly: (§7) Binding affinity to human NK2 receptor.

Another series deals with T11, Substance-K receptor (Homo sapiens, UniProt P21452).
T11 sequence (P21452 whole entry): T10 sequence (whole entry)
The series is described as §7.

Series [18] deals with T1, C-C chemokine receptor type 2. Nature of the series: Displacement of [125I]MCP1 from human CCR2 expressed in CHO cells. The class given is cell-based. The procedure, abridged: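 Competition binding: CHO cells stably expressing human CCR2b (5 × 10⁴) incubated with ¹²⁵I-hMCP-1 (20–50 pM) plus varied unlabeled competitor, 60 min, room temperature, in 50 mM HEPES, 5 mM MgCl₂, 1 mM CaCl₂, pH 7.4. Ended by filtration through polyethyleneimine-soaked GF/B filters, washed with 25 mM HEPES pH 7.5/500 mM NaCl. Values given as IC₅₀ or % inhibition at 1 µM.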

In series [19] the test system is Monocyte. Briefly: Inhibition of MCP1-induced chemotaxis of human monocytes at 10 uM. The class given is functional. The procedure, abridged:
as §6

Substance-P receptor, sequence (P25103 whole entry): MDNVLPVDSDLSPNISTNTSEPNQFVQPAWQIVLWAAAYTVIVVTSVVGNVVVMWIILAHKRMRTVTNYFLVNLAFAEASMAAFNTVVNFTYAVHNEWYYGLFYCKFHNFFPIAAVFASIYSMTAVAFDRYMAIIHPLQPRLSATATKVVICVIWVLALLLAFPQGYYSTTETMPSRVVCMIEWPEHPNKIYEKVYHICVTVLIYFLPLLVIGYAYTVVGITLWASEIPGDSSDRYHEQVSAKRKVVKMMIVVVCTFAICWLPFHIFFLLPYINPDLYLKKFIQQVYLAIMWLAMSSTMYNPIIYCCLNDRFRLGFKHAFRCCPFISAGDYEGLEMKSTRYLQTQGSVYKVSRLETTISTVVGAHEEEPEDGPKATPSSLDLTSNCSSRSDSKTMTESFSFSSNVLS
C-C chemokine receptor type 5, sequence (P51681 whole entry): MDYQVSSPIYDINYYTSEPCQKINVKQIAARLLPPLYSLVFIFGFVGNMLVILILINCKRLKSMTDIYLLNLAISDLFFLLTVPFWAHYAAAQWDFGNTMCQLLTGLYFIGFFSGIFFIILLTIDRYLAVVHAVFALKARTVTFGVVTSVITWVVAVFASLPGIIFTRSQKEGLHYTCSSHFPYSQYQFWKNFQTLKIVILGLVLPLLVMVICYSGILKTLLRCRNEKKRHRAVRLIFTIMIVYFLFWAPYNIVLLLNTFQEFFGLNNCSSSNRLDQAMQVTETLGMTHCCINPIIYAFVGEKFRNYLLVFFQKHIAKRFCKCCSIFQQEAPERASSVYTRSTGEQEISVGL

As to `O=C(NCc1cc(C(F)(F)F)cc(C(F)(F)F)c1)[C@@H](NCCN1CCCCC1)c1ccsc1`, in series [1], the concentration at 1 h is > 300 ng/mL. The half-life in series [2] is 108 min. The IC50 in series [3] was 50 nM; in series [4], > 1000 nM; in [6] it was > 1000 nM; in [8] it was > 2000 nM; on Substance-P receptor, > 100 nM; in series [10], > 1000 nM. Besides, the IC50 on Neuromedin-K receptor is > 1000 nM; in series [13], > 1000 nM; in series [15], 30 nM; in the series on Monocyte [16], 9.6 nM; at Substance-K receptor, > 1000 nM; in series [18], 39 nM. Besides, the Activity in [5] was -19%; with Rattus norvegicus, < 20 ng/mL; in series [7] it was 6%; at Substance-P receptor it was 31%; in series [10], 15%; in series [12], 10%. Also, the Activity was 2% in [14] and 20% in series [17]. In series [9], this molecule showed a bioavailability of 4.5%. The same molecule returned a clearance in series [11] of 80 mL/min/kg.
For the molecule `CN(CCN1CCCCC1)c1ccc(-c2nc3cc(Cl)c(Cl)cc3[nH]2)cc1`, in the series with Monocyte [19], the inhibition at 10 µM is 100%.
